Assay outcomes (PubChem)
Compounds with a hit are over-represented: about 1.8% of the library has one in this group of screens.
Apaf-1 inh – inhibitors of human Apaf-1 apoptosome, primary screen, biochemical, DEVD-Rh110 fluorescence, uHTS; inhibition, % at 20 µM; reconstituted apoptosome caspase-3 activity; 330,000 compounds, 0.71% hits; active means inhibition of at least 40% at 20 µM;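 further: plate controls were DMSO wells for no effect and DEVD-CHO caspase inhibitor wells for full effect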
Target sequence (O14727 whole entry, looked up): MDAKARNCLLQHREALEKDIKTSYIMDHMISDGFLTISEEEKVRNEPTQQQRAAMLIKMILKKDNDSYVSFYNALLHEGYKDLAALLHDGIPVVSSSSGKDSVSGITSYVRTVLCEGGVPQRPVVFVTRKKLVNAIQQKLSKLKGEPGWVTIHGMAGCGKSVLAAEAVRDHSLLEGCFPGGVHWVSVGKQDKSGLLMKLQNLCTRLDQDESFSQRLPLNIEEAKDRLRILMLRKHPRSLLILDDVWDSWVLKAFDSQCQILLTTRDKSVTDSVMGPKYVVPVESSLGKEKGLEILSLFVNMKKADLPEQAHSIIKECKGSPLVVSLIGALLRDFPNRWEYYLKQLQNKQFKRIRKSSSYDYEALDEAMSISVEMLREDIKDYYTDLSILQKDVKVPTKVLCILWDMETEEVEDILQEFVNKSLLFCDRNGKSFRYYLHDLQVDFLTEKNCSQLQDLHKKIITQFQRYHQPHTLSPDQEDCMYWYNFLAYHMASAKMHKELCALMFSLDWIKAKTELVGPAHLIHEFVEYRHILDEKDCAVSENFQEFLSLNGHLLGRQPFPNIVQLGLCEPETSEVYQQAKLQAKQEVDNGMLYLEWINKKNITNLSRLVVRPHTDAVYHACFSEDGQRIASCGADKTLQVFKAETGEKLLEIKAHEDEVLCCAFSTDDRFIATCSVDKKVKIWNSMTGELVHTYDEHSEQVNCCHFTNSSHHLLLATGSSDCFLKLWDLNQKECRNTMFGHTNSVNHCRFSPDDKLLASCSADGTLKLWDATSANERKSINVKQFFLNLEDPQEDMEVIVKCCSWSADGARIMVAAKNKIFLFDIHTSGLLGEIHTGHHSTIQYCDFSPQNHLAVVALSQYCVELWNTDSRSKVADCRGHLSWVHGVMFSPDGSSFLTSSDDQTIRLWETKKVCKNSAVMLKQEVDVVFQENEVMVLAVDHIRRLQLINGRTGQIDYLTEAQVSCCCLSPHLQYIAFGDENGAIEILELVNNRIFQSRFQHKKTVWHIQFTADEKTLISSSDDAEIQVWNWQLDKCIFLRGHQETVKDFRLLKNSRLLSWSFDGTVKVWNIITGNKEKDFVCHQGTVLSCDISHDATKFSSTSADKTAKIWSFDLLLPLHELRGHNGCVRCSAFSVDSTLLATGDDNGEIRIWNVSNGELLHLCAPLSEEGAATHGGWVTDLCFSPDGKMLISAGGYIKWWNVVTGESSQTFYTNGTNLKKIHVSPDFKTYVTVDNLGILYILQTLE
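detection = Rh110 fluorescence intensity | test system = biochemical Apaf-1 apoptosome reconstitution | also added = cytochrome c and DEVD-Rh110 substrate | schedule = 30 min plus 50 min, RT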
procasp3 activ – activators of human procaspase-3 D3A mutant, primary screen, biochemical, absorbance, PC-3 D3A mutant, single concentration; recombinant procaspase-3 D3A, Ac-DEVD-pNA absorbance 405 nm; Caspase-3 (Homo sapiens), P42574; activation, % at 8.5 µM; 330,000 compounds, 0.11% hits;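 active means activation above the mean of all tested compounds plus 3 SD, cut at about 21% in these data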;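 further: 0% = DMSO alone and 100% = DMSO wells spiked with extra 5 µM PC-3 D3A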
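Assay system: Autoprocessing-dead procaspase-3 D3A mutant enzyme; also added: Ac-DEVD-pNA; doses: one concentration, 8.5 µM nominal, 0.8% DMSO; times: 1 h compound preincubation, 2 h substrate hydrolysis at 25 °C; technique: 405 nm absorbance of p-nitroaniline, reads at 0 and 120 min; measure: % activation between DMSO and enzyme-spiked controls; repeats: single replicate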
procasp7 counter – procaspase-7 activators, primary screen, counter-screen for procaspase-3 activator project, biochemical, absorbance, HTS, human; Caspase-7 (Homo sapiens), P55210; recombinant procaspase-7, Ac-DEVD-pNA absorbance 405 nm; D23A/D198A/D206A triple mutant, cannot self-cleave; scale: DMSO 0, 5 µM enzyme 100; activation, % at 8.5 µM; 330,000 compounds, 0.093% hits;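 active means percent activation above the screen-wide mean plus 3 SD, cut at about 25% in these data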
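Material: Procaspase-7 triple mutant (PC-7 D3A) | Quantity: 2 µM procaspase-7 mutant as dispensed | Reagent: DEVD-pNA substrate | Times: 1 h preincubation, 2 h reaction | Technique: 405 nm absorbance of p-nitroaniline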
EBNA-1 inhibitor – EBNA-1 DNA-binding inhibitors, primary screen, biochemical, fluorescence polarization. inhibition, % at 14.8 µM. 300,000 compounds, 0.34% hits; in the data active means inhibition above about 28%
ZTA counter – counter-screen for EBNA-1 inhibitors: inhibitors of Epstein-Barr virus ZTA | P03206 | ZTA-DNA binding, fluorescence polarization | inhibition, % at 11 µM | 320,000 compounds, 0.15% hits | AID 2234; in the data active means inhibition above about 33%
GSTO1 counter – inhibitors of recombinant GSTO1, primary screen, counter-screen for RBBP9 inhibitor project, biochemical, fluorescence polarization; inhibition, % at 5.96 µM; Glutathione S-transferase omega-1 (Homo sapiens), P78417; 300,000 compounds, 1.1% hits; activity-based probe fluorescence polarization; AID 1974, 2009;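 active means inhibition above the campaign mean inhibition plus 3 SD, cut at about 35% in these data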;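 further: 0% = GSTO1-1 with DMSO and 100% = wells lacking GSTO1-1 enzyme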
PC3 D3A act – procaspase-3 activators, counter-screen for dual procaspase-3/7 activator project, biochemical, absorbance, PC-3 D3A mutant, human; recombinant PC-3 D3A, Ac-DEVD-pNA absorbance 405 nm; aspartates 9, 28, 175 changed to alanine; 100% = enzyme control; 290 tested, under 10 active; shares compounds with procasp7 counter; activation, % at 8.5 µM;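 active means mean percent activation across triplicates above a set limit taken from the earlier primary procaspase-3 screen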;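 further: 0% = DMSO wells and 100% = DMSO wells with 5 µM added PC-3 D3A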
PC7 dual conf – activation of procaspase-7 enzyme – biochemical, absorbance, human, dual procaspase-3/-7 activator project, confirmation. shares compounds with procasp7 counter. recombinant procaspase-7, Ac-DEVD-pNA absorbance 405 nm; D23A/D198A/D206A mutant that cannot self-cleave. activation, % at 8.5 µM. 290 tested, under 10 active. AID 493115, 2011;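 active means mean activation above a set limit carried over from the earlier primary screen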;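 further: 0% = DMSO only and 100% = DMSO with added 5 µM PC-7 enzyme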
Apaf-1 inh conf2 – Apaf-1 inhibitors, single-dose retest, confirmation, biochemical, fluorescence, DEVD-Rh110, 20 µM; shares compounds with Apaf-1 inh; reconstituted apoptosome, caspase-3 DEVD-Rh110 fluorescence; inhibition, % at 20 µM; 1,800 compounds, 25% hits;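 active means mean inhibition of at least 40% at 20 µM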;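 further: plate controls were DMSO wells for no effect and DEVD-CHO caspase inhibitor control wells for full effect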
Rh110 interf inh – Rh110 fluorescence interference by putative Apaf-1 inhibitors, confirmation, artefact control for Apaf-1 inhibitor project, biochemical, 20 µM | shares compounds with Apaf-1 inh | quenched caspase reaction | activation (fluorescence interference), % at 20 µM | 1,800 tested, under 10 active;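 active means signal rise of 40% or more at 20 µM, treated as a fluorescence artifact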
* marks the source's active call; other numbers are inactive results; . = not tested or not shown.

SMILES	Apaf-1 inh	procasp3 activ	procasp7 counter	EBNA-1 inhibitor	ZTA counter	GSTO1 counter	Apaf-1 inh conf2	Rh110 interf inh	others
O=C1c2ccccc2-c2nnc(-c3ccc(O)cc3)cc21	91*	3	3	6	-9	10	11	0
Cc1cc(C)n(CC(=O)NNC(=O)CC(C)c2ccccc2)n1 (configuration not stated)	-14	8	11	.	-14	.	.	.
N#C/C(=C(\O)Cc1ccccc1)c1nc2ccccc2[nH]1	3	3	3	2	5	7	.	.
COc1cc(/C=C2/C(=O)N(c3ccc(Br)cc3)N=C2C)cc(OC)c1OC	94*	.	.	.	.	.	7	1
COc1ccc(-c2cc(C(F)F)n3ncc(C(=O)N4CCc5ccccc5C4)c3n2)cc1	15	5	26*	-1	-20	-2	.	.	PC3 D3A act=-30;PC7 dual conf=-36
CCc1cccc(C)c1NC(=S)NCc1ccc2c(c1)cc(C)n2C	55*	2	7	-2	2	-3	21	6
Cc1ccc(CCNC(=O)C2CCCN(S(=O)(=O)N3CC(C)CC(C)C3)C2)cc1 (configuration not stated)	2	2	2	5	5	4	.	.
O=c1[nH]cnc2c1sc1nc(C(F)F)cc(-c3ccccc3)c12	-17	8	12	.	13	.	.	.
O=C(C(Cc1ccccc1)N1C(=O)c2ccccc2C1=O)N1c2ccccc2CCc2ccccc21 (configuration not stated)	40*	3	2	-1	9	-1	13	1
Cc1ccc2c(n1)sc1c(-c3ccccc3)c(C#N)c(N)nc12	1	79*	44*	1	5	4	.	.	PC3 D3A act=-30;PC7 dual conf=-36
CCC[C@@H](CN1CCC[C@H]1CN1C(N)=NC[C@H]1CC(C)C)N1C[C@@H](Cc2ccccc2)N(CCCC2CCCC2)C1=N	59*	6	4	.	.	.	15	9
COc1ccc(N2CCN(C(=O)c3ccc(COc4ccc5c(C)cc(=O)oc5c4)cc3)CC2)cc1	58*	7	-9	12	-13	0	17	5
CN1CCN(c2nc3ccccc3nc2C(C#N)S(=O)(=O)c2ccccc2)CC1 (configuration not stated)	-13	13	9	0	18	-3	.	.
CN(C)C(=O)c1ccc(NC(=O)c2sccc2-c2ccccc2)cc1	45*	0	5	10	9	2	31	1
O=C(CN1CCN(c2ccccc2F)CC1)NC(=O)NC1CCCCC1	-7	9	4	.	.	.	.	.
O=[N+]([O-])c1cc(Cl)c(O)c2ncccc12	38	.	.	.	.	.	.	.
CC(NC(=O)COc1ccccc1Cl)c1ccccc1 (configuration not stated)	14	-6	-2	10	1	5	.	.
CCCCCCC(=O)Nc1nc(C)c(-c2csc(Nc3cc(OC)ccc3OC)n2)s1	49*	0	10	0	5	6	-10	4
OC[C@@H]1[C@@H](c2ccc(F)cc2)C(c2ccccc2)=NN1c1ccccc1	20	30*	34*	.	.	.	.	.	PC3 D3A act=-30;PC7 dual conf=-35
CCCCCc1cc(=O)oc2c(C(CCN3CCCC3)c3ccc(N(C)C)cc3)c(OC)cc(OC)c12 (configuration not stated)	45*	-9	5	-1	13	2	37	13
CC(NC(=O)c1ccccc1F)C1CC1 (configuration not stated)	0	-2	0	-22	-6	-3	.	.
COc1ccc(CCNC(=O)c2cccc(Br)c2)cc1OC	0	6	9	-4	-2	1	.	.
Cc1ccc(C(=O)N/N=C/C2=Cc3ccccc3OC2C)cc1 (configuration not stated)	20	-1	34*	-9	-7	-7	.	.	PC3 D3A act=0;PC7 dual conf=1
Cc1ccc(N)cc1NC(=O)CN1CCOCC1	-8	13	26*	6	-11	3	.	.	PC3 D3A act=2;PC7 dual conf=-1
O=C(CN1CCOCC1)N/N=C/c1ccco1	0	-3	-2	-15	-1	-3	.	.
NS(=O)(=O)c1ccc(N2N=C(c3ccccc3)CC2c2cccc(Br)c2)cc1 (configuration not stated)	40	29*	32*	.	.	.	.	.	PC3 D3A act=-31;PC7 dual conf=-34
NS(=O)(=O)c1ccc(N2N=C(c3ccccc3)CC2c2cccc(F)c2)cc1 (configuration not stated)	.	40*	67*	0	3	-12	.	.	PC3 D3A act=-30;PC7 dual conf=-37
C=CC[C@@H](Cc1ccc(F)cc1)C(=O)OC[C@@H]1CCCN1C(=O)[C@@H](CC=C)CC(=O)N[C@@H](CO)Cc1ccccc1	40*	-7	11	.	.	.	18	11
COc1ccc(C(=O)Nc2c(O)ccc3ccccc23)cc1OC	0	2	-8	9	9	2	.	.
N#Cc1c(-c2ccccc2)cc(C2CC2)nc1SCC(=O)O	7	-2	-11	1	-13	-5	.	.
